Laboratory results taken from ChEMBL document CHEMBL3421632, “Rational design of triazololipopeptides analogs of kisspeptin inducing a long-lasting increase of gonadotropins” (J Med Chem, 2015).
Blank lines part the entries; values can stand above or below the compound they belong to. The source made the active and inactive calls. No cut-off for these calls is given here. *1 amine or outer side, *2 acyl side, *3 side chain or, on linkers, in order; H or OH if unused. Where a SMILES comes first, the peptide text is derived from it. Side-chain parts run from the residue outwards. [ ]: non-standard residue; d: D form. The star is where a group is joined. Glyψ(1,4-Tz)Leu = CC(C)C[C@@H](C(=O)[*:2])n1cc(CN[*:1])nn1; γGlu = O=C(O)[C@H](CCC(=O)[*:2])N[*:1]; Palmitoyl = CCCCCCCCCCCCCCCC(=O)*; azaGly = NNC(=O)O

Legend:
KiSS-1 receptor [1] = biological target: T1, KiSS-1 receptor (Homo sapiens, UniProt Q969F8); experiment: Agonist activity at human wild-type KISS1R expressed in HEK293 cells assessed as induction of intracellular Ca2+ mobilization after 30 mins by Fluo4 NW Ca2+ assay; assay type: functional, cell-based
T1 sequence (Q969F8 whole entry): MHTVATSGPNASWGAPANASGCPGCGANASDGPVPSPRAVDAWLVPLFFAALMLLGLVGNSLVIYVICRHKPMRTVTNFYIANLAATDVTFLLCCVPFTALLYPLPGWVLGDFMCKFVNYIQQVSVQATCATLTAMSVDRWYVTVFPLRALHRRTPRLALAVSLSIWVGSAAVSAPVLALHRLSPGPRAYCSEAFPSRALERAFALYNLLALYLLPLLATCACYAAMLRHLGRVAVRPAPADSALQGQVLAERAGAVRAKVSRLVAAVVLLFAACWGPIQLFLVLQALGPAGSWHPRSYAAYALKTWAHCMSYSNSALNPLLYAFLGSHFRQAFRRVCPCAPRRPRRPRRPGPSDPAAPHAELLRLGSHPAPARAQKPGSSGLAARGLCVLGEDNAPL
In short: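 HEK293 stably expressing HA-tagged wild-type human KISS1R, plated 40 000 cells/well 48 h prior. Loaded with Fluo4 NW dye 30 min at 37 °C plus 30 min at rt. Basal read 5× at 7 s intervals, compound added (final 1 pM–1 μM), Ca2+ followed 7 min. Mean basal subtracted, AUC plotted against concentration, sigmoid fit gives EC50. Nontransfected HEK293 served as control.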

[2] = Stability in Ile-de-France ewe serum assessed as intact compound level at 50 uM incubated for 6 hrs by HPLC method; assay type: ADME, cell-free, Ovis aries; details: female, sheep, read-out: Stability
In short: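 Ile-de-France ewe serum, stored at −20 °C and preheated 30 min at 39 °C. Peptide at 50 μM final, with L-phenylalaninol internal calibrator, incubated at 39 °C. Proteins precipitated with MeCN and spun; supernatant run on RP-HPLC (2–52% MeCN/0.1% TFA over 5 min, UV 214 nm, plus MS). Intact peak given as % of t = 0 area; five independent experiments.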

Ovis aries [3] = experiment: Increase in time duration of increase of plasma LH level in anoestrus Ile-de-France ewe at 1 to 15 nmol, iv by radioimmunoassay; assay type: functional, organism-based
In short: (§1)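 Intact acyclic anoestrous Ile-de-France ewes (3–5 y, 55–70 kg), jugular catheter placed the day before. Single iv bolus of 1–15 nmol/ewe. Basal LH taken every 10 min for 30 min, then every 10 min for 2 h, every 20 min for 4 h, then hourly. Plasma LH by RIA (1051-CY-LH standard, sensitivity 0.1 ng/mL). Peak, duration and AUC derived; mean ± SEM, N = 4–6.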

Ovis aries [4] = experiment: Increase in peak plasma LH level in anoestrus Ile-de-France ewe at 1 nmol, iv by radioimmunoassay (reference value: 0.3 +/- 0.09 ng/ml); assay type: functional; in short: as §1
Ovis aries [5] = experiment: Increase in time duration of increase of plasma LH level in anoestrus Ile-de-France ewe at 15 nmol, iv by radioimmunoassay; assay type: functional; in short: as §1
Ovis aries [6] = experiment: Increase in total plasma LH level in anoestrus Ile-de-France ewe at 15 nmol, iv by radioimmunoassay; assay type: functional; in short: as §1
Ovis aries [7] = experiment: Increase in FSH level in anoestrus Ile-de-France ewe at 15 nmol, iv by radioimmunoassay; assay type: functional, organism-based
In short: (§2)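 Intact acyclic anoestrous Ile-de-France ewes (3–5 y, 55–70 kg), jugular catheter placed the day before. Single iv bolus. Basal sampled every 10 min for 30 min, then every 10 min for 2 h, every 20 min for 4 h, then hourly. Plasma FSH measured by RIA with Tucker reagents (sensitivity 0.1 ng/mL), AUC computed; mean ± SEM, N = 4–6.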

Ovis aries [8] = experiment: Increase in FSH level in anoestrus Ile-de-France ewe at 5 nmol, iv by radioimmunoassay; assay type: functional, organism-based; in short: as §2
Ovis aries [9] = experiment: Increase in peak plasma LH level in anoestrus Ile-de-France ewe at 5 nmol, iv by radioimmunoassay relative to untreated control; assay type: functional; in short: as §1
Ovis aries [10] = experiment: Increase in total plasma LH level in anoestrus Ile-de-France ewe at 1 nmol, iv by radioimmunoassay; assay type: functional; in short: as §1
Ovis aries [11] = experiment: Increase in FSH level in anoestrus Ile-de-France ewe at 1 nmol, iv by radioimmunoassay; assay type: functional, organism-based; in short: as §2
Ovis aries [12] = experiment: Increase in peak plasma LH level in anoestrus Ile-de-France ewe at 15 nmol, iv by radioimmunoassay relative to untreated control; assay type: functional; in short: as §1
Homo sapiens = species on record: Homo sapiens; experiment: Selectivity index, ratio of EC50 for human NPFF1R to EC50 for human wild-type KISS1R
[13] = biological target: Neuropeptide FF receptor 1 (Homo sapiens, UniProt Q9GZQ6); experiment: Agonist activity at human NPFF1R expressed in CHO cells assessed as effect on forskolin-induced cAMP accumulation after 15 mins by luminescence based assay; assay type: functional, cell-based
Sequence of Neuropeptide FF receptor 1 (Q9GZQ6 whole entry): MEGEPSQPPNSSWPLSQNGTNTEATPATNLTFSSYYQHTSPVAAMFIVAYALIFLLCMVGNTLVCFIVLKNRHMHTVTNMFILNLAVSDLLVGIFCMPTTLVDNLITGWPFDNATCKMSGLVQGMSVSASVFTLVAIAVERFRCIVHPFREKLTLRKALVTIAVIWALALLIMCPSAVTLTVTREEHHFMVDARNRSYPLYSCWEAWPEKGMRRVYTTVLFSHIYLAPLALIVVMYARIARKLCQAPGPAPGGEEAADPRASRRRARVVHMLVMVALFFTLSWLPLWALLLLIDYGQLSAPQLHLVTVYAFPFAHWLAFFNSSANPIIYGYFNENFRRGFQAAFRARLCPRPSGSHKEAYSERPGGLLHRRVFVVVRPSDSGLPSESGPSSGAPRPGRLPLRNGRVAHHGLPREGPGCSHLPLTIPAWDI
In short: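 CHO cells stably expressing hNPFF1R (Gαi-coupled), transfected with GloSensor; seeded 30 000 cells/well 24 h before, PBS-washed twice, loaded with GloSensor cAMP reagent 2 h. Compound added, luminescence read 15 min, then 300 nM forskolin + 0.25 mM IBMX added and read a further 120 min. Signal AUC plotted against concentration, sigmoid fit for EC50.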

Ovis aries [14] = experiment: Increase in peak plasma LH level in anoestrus Ile-de-France ewe at 5 nmol, iv by radioimmunoassay (reference value: 0.2 +/- 0.09 ng/ml); assay type: functional; in short: as §1
Ovis aries [15] = experiment: Increase in maximal amplitude of plasma LH level in anoestrus Ile-de-France ewe at 1 to 15 nmol, iv by radioimmunoassay; assay type: functional, organism-based; in short: as §1
Ovis aries [16] = experiment: Increase in total plasma LH level in anoestrus Ile-de-France ewe at 1 to 15 nmol, iv by radioimmunoassay; assay type: functional, organism-based; in short: as §1
Ovis aries [17] = experiment: Increase in peak plasma LH level in anoestrus Ile-de-France ewe at 15 nmol, iv by radioimmunoassay (reference value: 0.3 +/- 0.15 ng/ml); assay type: functional; in short: as §1
KiSS-1 receptor [18] = biological target: T1, KiSS-1 receptor; experiment: Potency index, ratio of EC50 for KP10 to EC50 for compound for agonist activity at human wild-type KISS1R expressed in HEK293 cells assessed as induction of intracellular Ca2+ mobilization after 30 mins by Fluo4 NW Ca2+ assay; assay type: functional, cell-based
In short: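 Ratio of KP10 EC50 to analog EC50, both measured by Fluo4 NW Ca2+ mobilization in HEK293 cells stably expressing HA-tagged human KISS1R. AUC from 7 min of monitoring, concentrations 1 pM–1 μM, sigmoid fit.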

Ovis aries [19] = experiment: Increase in maximal amplitude of plasma LH level in anoestrus Ile-de-France ewe at 5 nmol, iv by radioimmunoassay (reference value: 0.4 +/- 0.2 ng/ml); assay type: functional; in short: as §1
Ovis aries [20] = experiment: Increase in duration of increase of plasma LH level in anoestrus Ile-de-France ewe at 5 nmol, iv by radioimmunoassay; assay type: functional; in short: as §1
Ovis aries [21] = experiment: Increase in total plasma LH level in anoestrus Ile-de-France ewe at 5 nmol, iv by radioimmunoassay; assay type: functional, organism-based; in short: as §1
[22] = Drug metabolism in Ile-de-France ewe serum assessed as cleavage at C and N-termini of azaGly bond at 50 uM incubated for 6 hrs by LC-MS method; assay type: ADME, cell-free, Ovis aries; details: sheep

Structure (SMILES): CC(=O)N[C@@H](Cc1ccc(O)cc1)C(=O)N[C@@H](CC(N)=O)C(=O)N[C@@H](Cc1c[nH]c2ccccc12)C(=O)N[C@@H](CC(N)=O)C(=O)N[C@@H](CO)C(=O)N[C@@H](Cc1ccccc1)c1cn(Cc2cn([C@@H](CC(C)C)C(=O)N[C@@H](CCCNC(=N)N)C(=O)N[C@@H](Cc3ccc(O)cc3)C(N)=O)nn2)nn1
EC50 (KiSS-1 receptor [1]): 120 nM | remaining at 6 h, 50 µM [2]: 50.7%

Structure (SMILES): CCCCCCCCCCCCCCCC(=O)N[C@@H](CCC(=O)NCCCC[C@H](NC(=O)[C@H](CC(N)=O)NC(=O)[C@H](Cc1ccc(O)cc1)NC(C)=O)C(=O)N[C@@H](CC(N)=O)C(=O)N[C@@H](CO)C(=O)N[C@@H](Cc1ccccc1)C(=O)NCC(=O)N[C@@H](CC(C)C)C(=O)N[C@@H](CCCNC(=N)N)C(=O)N[C@@H](Cc1ccc(O)cc1)C(N)=O)C(=O)O (Ac-YNK([γGlu-Palmitoyl])NSFGLRY-NH2)
EC50 (KiSS-1 receptor [1]): 24.4 nM

Structure (SMILES): CCCCCCCCCCCCCCCC(=O)N[C@@H](CCC(=O)NCCCC[C@H](NC(=O)[C@H](CC(N)=O)NC(=O)[C@H](Cc1ccc(O)cc1)NC(C)=O)C(=O)N[C@@H](CC(N)=O)C(=O)N[C@@H](CO)C(=O)N[C@@H](Cc1ccccc1)C(=O)NCc1cn([C@@H](CC(C)C)C(=O)N[C@@H](CCCNC(=N)N)C(=O)N[C@@H](Cc2ccc(O)cc2)C(N)=O)nn1)C(=O)O (Ac-YNK([γGlu-Palmitoyl])NSF[Glyψ(1,4-Tz)Leu]RY-NH2)
EC50 (KiSS-1 receptor [1]): 216 nM

Structure (SMILES): CC(=O)N[C@@H](Cc1ccc(O)cc1)C(=O)N[C@@H](CC(N)=O)C(=O)N[C@@H](Cc1c[nH]c2ccccc12)C(=O)N[C@@H](CC(N)=O)C(=O)N[C@@H](CO)C(=O)N[C@@H](Cc1ccccc1)C(=O)NCc1cn([C@@H](CC(C)C)C(=O)N[C@@H](CCCNC(=N)N)C(=O)N[C@@H](Cc2ccc(O)cc2)C(N)=O)nn1 (Ac-YNWNSF[Glyψ(1,4-Tz)Leu]RY-NH2)
Activity (Ovis aries [3]): Active | EC50 (KiSS-1 receptor [1]): 0.07 nM | Ratio EC50 (KiSS-1 receptor [18]): 30 | remaining at 6 h, 50 µM [2]: 40.8% | Ratio EC50 (Homo sapiens): > 10000 | Activity (Ovis aries [19]): 5.4 ng/mL | EC50 [13]: > 5000 nM | Activity (Ovis aries [15]): Active | fold change (FC) (Ovis aries [20]): >2 | Activity (Ovis aries [16]): Active | Activity (Ovis aries [21]): Active

Structure (SMILES): CC(=O)N[C@@H](Cc1ccc(O)cc1)C(=O)N[C@@H](CC(N)=O)C(=O)N[C@@H](Cc1c[nH]c2ccccc12)C(=O)N[C@@H](CC(N)=O)C(=O)N[C@@H](CO)C(=O)N[C@@H](Cc1ccccc1)C(=O)NNC(=O)N[C@@H](CC(C)C)C(=O)N[C@@H](CCCNC(=N)N)C(=O)N[C@@H](Cc1ccc(O)cc1)C(N)=O (Ac-YNWNSF[azaGly]LRY-NH2)
Drug metabolism [22]: metabolite_detected | EC50 (KiSS-1 receptor [1]): 0.006 nM | remaining at 6 h, 50 µM [2]: 8.4%

Now from value to compound, other results behind:

EC50 (KiSS-1 receptor [1]): 182 nM
Structure (SMILES): CCCCCCCCCCCCCCCC(=O)NCCCC[C@H](NC(=O)[C@H](Cc1ccc(O)cc1)NC(C)=O)C(=O)N[C@@H](Cc1c[nH]c2ccccc12)C(=O)N[C@@H](CC(N)=O)C(=O)N[C@@H](CO)C(=O)N[C@@H](Cc1ccccc1)C(=O)NCC(=O)N[C@@H](CC(C)C)C(=O)N[C@@H](CCCNC(=N)N)C(=O)N[C@@H](Cc1ccc(O)cc1)C(N)=O (Ac-YK(Palmitoyl)WNSFGLRY-NH2)

EC50 (KiSS-1 receptor [1]): 2.9 nM
Structure (SMILES): CCCCCCCCCCCCCCCC(=O)N[C@@H](CCC(=O)NCCCC[C@H](NC(=O)[C@H](Cc1ccc(O)cc1)NC(C)=O)C(=O)N[C@@H](Cc1c[nH]c2ccccc12)C(=O)N[C@@H](CC(N)=O)C(=O)N[C@@H](CO)C(=O)N[C@@H](Cc1ccccc1)C(=O)NCC(=O)N[C@@H](CC(C)C)C(=O)N[C@@H](CCCNC(=N)N)C(=O)N[C@@H](Cc1ccc(O)cc1)C(N)=O)C(=O)O (Ac-YK([γGlu-Palmitoyl])WNSFGLRY-NH2)

EC50 (KiSS-1 receptor [1]): 1.6 nM | Ratio EC50 (Homo sapiens): > 100 | EC50 [13]: 222 nM
Structure (SMILES): CCCCCCCCCCCCCCCC(=O)N[C@@H](CCC(=O)NCCCC[C@H](NC(=O)[C@H](Cc1ccc(O)cc1)NC(C)=O)C(=O)N[C@@H](Cc1c[nH]c2ccccc12)C(=O)N[C@@H](CC(N)=O)C(=O)N[C@@H](CO)C(=O)N[C@@H](Cc1ccccc1)C(=O)NCc1cn([C@@H](CC(C)C)C(=O)N[C@@H](CCCNC(=N)N)C(=O)N[C@@H](Cc2ccc(O)cc2)C(N)=O)nn1)C(=O)O (Ac-YK([γGlu-Palmitoyl])WNSF[Glyψ(1,4-Tz)Leu]RY-NH2)
Activity (Ovis aries [3]): Dose-dependent effect | Activity (Ovis aries [4]): 1.1 ng/mL | Time (Ovis aries [5]): >9 h | Activity (Ovis aries [6]): 2400 ng·min/mL | Activity (Ovis aries [7]): Active | Activity (Ovis aries [8]): inactive | fold change (FC) (Ovis aries [9]): 25 | Activity (Ovis aries [10]): 274 ng·min/mL | Activity (Ovis aries [11]): inactive | fold change (FC) (Ovis aries [12]): 40 | Activity (Ovis aries [14]): 5.3 ng/mL | Activity (Ovis aries [15]): Dose-dependent effect | Activity (Ovis aries [16]): Dose-dependent effect | Activity (Ovis aries [17]): 13.3 ng/mL

EC50 (KiSS-1 receptor [1]): > 500 nM
Structure (SMILES): CCCCCCCCCCCCCCCC(=O)NCCCC[C@H](NC(=O)[C@H](CC(N)=O)NC(=O)[C@H](Cc1ccc(O)cc1)NC(C)=O)C(=O)N[C@@H](CC(N)=O)C(=O)N[C@@H](CO)C(=O)N[C@@H](Cc1ccccc1)C(=O)NCC(=O)N[C@@H](CC(C)C)C(=O)N[C@@H](CCCNC(=N)N)C(=O)N[C@@H](Cc1ccc(O)cc1)C(N)=O (Ac-YNK(Palmitoyl)NSFGLRY-NH2)
